Some results are limits rather than exact numbers.

Data set [1] addresses Voltage-dependent N-type calcium channel subunit alpha-1B (Homo sapiens, UniProt Q00975). The data set can be described thus: Inhibition of Cav2.2 in human SH-SY5Y cells assessed as inhibition of calcium influx preincubated 300 secs followed by addition of KCL/CaCl2 and measured for 300 secs in presence of Cav1 blocker nifedipine by calcium 6 dye based calcium influx assay. In kind it is cell-based. An outline of the steps:
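Native Cav2.2 in SH-SY5Y neuroblastoma cells seeded at 40000/well and grown 48 h at 37 °C, 5% CO2. Calcium 6 dye loading 30 min at 37 °C in HEPES buffer pH 7.4 with 0.1% BSA and 10 µM nifedipine. Compound added for 300 s, then 90 mM KCl/5 mM CaCl2, read 300 s (ex 470-495, em 515-575 nm). Top concentration 100 µM, 3-fold dilutions, 1% DMSO; cilnidipine control; n = 3.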

Data set [2] can be described thus: Stability in Sprague-Dawley rat plasma assessed as parent compound remaining at 150 uM measured after 24 hrs at 37 degreeC by HPLC analysis. It counts as ADME, cell-free. As to conditions: read-out: Stability.
Data set [3] in a line: Metabolic stability in rat liver microsomes assessed intrinsic clearance per mg protein at 1 uM measured up to 60 mins in presence of NADPH by LC/HRMS analysis. It counts as ADME, Microsome. The note with it: 1 h. In general terms: Liver microsomes are a subcellular fraction often used to study metabolism.

Voltage-dependent N-type calcium channel subunit alpha-1B, sequence (Q00975 whole entry): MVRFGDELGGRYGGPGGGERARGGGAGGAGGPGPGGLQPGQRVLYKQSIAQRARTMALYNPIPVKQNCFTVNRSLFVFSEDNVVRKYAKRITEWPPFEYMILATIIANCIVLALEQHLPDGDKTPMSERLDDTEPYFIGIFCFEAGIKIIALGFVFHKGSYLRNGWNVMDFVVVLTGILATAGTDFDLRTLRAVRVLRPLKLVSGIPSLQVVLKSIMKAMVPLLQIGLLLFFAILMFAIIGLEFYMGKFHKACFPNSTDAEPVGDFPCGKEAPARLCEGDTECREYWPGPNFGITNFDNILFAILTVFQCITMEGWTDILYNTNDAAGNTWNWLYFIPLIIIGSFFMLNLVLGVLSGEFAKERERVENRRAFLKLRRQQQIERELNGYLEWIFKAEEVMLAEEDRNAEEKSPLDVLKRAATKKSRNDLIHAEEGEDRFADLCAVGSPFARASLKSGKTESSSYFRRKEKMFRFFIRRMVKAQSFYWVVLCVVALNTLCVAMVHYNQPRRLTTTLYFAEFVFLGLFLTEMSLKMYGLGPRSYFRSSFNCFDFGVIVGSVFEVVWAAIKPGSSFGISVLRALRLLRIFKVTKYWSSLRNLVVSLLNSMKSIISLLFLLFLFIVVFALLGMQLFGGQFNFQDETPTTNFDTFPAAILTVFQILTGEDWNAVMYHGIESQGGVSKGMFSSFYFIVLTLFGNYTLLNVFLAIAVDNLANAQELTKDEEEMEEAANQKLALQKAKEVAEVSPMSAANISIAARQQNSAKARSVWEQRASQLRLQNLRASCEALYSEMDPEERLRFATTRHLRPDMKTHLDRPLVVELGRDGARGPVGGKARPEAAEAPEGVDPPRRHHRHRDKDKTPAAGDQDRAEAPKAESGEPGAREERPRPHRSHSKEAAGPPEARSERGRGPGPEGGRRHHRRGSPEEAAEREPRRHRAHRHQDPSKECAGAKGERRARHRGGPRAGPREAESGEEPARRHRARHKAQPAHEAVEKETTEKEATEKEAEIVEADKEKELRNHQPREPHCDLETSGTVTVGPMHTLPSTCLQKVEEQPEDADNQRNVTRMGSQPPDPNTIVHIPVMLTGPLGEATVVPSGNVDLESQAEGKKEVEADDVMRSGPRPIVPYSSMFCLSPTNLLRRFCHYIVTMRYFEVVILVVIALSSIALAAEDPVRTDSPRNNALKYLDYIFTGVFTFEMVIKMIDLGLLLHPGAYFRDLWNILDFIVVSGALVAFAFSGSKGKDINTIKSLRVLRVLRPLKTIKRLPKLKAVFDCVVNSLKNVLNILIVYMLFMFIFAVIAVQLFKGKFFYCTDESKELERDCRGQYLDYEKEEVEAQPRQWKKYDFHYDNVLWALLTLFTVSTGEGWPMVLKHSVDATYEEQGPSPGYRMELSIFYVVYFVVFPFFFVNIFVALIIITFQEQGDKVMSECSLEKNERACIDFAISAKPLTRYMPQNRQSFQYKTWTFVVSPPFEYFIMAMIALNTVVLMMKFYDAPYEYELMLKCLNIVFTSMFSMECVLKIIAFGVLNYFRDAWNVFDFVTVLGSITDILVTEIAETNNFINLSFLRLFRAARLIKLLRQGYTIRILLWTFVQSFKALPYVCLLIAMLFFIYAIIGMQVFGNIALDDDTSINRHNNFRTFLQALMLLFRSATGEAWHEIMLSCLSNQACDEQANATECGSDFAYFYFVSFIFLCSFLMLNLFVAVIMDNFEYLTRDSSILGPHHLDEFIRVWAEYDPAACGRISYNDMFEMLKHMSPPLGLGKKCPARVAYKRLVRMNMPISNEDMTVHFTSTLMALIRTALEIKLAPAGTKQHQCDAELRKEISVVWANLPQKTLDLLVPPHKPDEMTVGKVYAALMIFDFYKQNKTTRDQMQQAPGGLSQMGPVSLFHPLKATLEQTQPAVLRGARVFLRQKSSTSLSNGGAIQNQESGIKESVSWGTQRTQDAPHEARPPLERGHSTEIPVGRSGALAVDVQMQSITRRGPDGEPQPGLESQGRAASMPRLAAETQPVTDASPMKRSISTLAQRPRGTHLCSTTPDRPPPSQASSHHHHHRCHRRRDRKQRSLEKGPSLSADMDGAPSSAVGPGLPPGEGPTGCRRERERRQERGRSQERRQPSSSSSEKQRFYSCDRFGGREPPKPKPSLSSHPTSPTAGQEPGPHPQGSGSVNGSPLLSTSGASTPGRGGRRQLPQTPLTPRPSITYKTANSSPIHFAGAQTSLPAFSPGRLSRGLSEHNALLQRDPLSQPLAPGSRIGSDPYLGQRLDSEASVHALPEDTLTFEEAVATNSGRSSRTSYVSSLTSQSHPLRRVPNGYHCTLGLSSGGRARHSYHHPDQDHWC

The IC50 is the concentration at which inhibition is half-maximal. Turning to `O=C(O)C(F)(F)F.O=S(=O)(c1ccc(OCCCn2ccnc2)cc1)N1c2ccccc2Oc2ccccc21`, the IC50 in data set [1] was determined as 48.7 µM. The remaining at 24 h, 150 µM in data set [2] was above 90%. Besides, the CLint in data set [3] amounted to 132 µL/min/mg. Consider `O=S(=O)(c1ccc(NCCCN2CCCC2)cc1)N1c2ccccc2Oc2ccccc21`, for which the 50% inhibitory concentration (IC50) in data set [1] is 4.4 µM. Take `O=C(O)C(F)(F)F.O=S(=O)(c1ccc(OCCCN2CCCC2)cc1)N1c2ccccc2Oc2ccccc21`: the IC50 in data set [1] is 8 µM. Also, the remaining at 24 h, 150 µM in data set [2] was above 90%. For the same compound, in data set [3], the CLint came to 83 µL/min/mg. Turning to `O=S(=O)(c1ccc(NCCCn2ccnc2)cc1)N1c2ccccc2Oc2ccccc21`, in data set [1], the half-inhibitory concentration (IC50) is 13.7 µM. With `O=S(=O)(c1ccc(NCCCN2CCCCC2)cc1)N1c2ccccc2Oc2ccccc21`, in data set [1], the 50% inhibitory concentration (IC50) amounted to 15.2 µM. On the same count and under the same terms, next, `CN(C)CCCNc1ccc(S(=O)(=O)N2c3ccccc3Oc3ccccc32)cc1`: 9.1 µM.

Regarding `CN(C)CCCOc1ccc(S(=O)(=O)N2c3ccccc3Oc3ccccc32)cc1.O=C(O)C(F)(F)F`, in data set [1], the IC50 stood at 4.3 µM. In addition, the remaining at 24 h, 150 µM in data set [2] is above 90%. Further, the CLint in data set [3] amounted to 105 µL/min/mg.

On to `O=S(=O)(c1ccc(NC2CCNCC2)cc1)N1c2ccccc2Oc2ccccc21`, for which, in data set [1], the IC50 was 19.9 µM. In the case of `CN(C)CCCN(C)c1ccc(S(=O)(=O)N2c3ccccc3Oc3ccccc32)cc1`, the IC50 in data set [1] stood at 18.7 µM.

With `O=S(=O)(c1ccc(NCCCN2CCOCC2)cc1)N1c2ccccc2Oc2ccccc21`, the IC50 in data set [1] is 20.8 µM. Still for that read-out and setting: next, `CNCCCNc1ccc(S(=O)(=O)N2c3ccccc3Oc3ccccc32)cc1`: 10.9 µM; `COCCCOc1ccc(S(=O)(=O)N2c3ccccc3Oc3ccccc32)cc1`: 172 µM. For `O=C(O)C(F)(F)F.O=S(=O)(c1ccc(OCCCN2CCOCC2)cc1)N1c2ccccc2Oc2ccccc21`, in data set [1], the IC50 was determined as 29 µM. For the same compound, the remaining at 24 h, 150 µM in data set [2] is above 90%. Also, in data set [3], the CLint was determined as 239 µL/min/mg.

Consider `CNCCCOc1ccc(S(=O)(=O)N2c3ccccc3Oc3ccccc32)cc1.O=C(O)C(F)(F)F`, for which the IC50 in data set [1] amounted to 4.6 µM. The remaining at 24 h, 150 µM in data set [2] is 73%. Further, the CLint in data set [3] was 34 µL/min/mg. Take `O=C(O)C(F)(F)F.O=S(=O)(c1ccc(OCCCN2CCCCC2)cc1)N1c2ccccc2Oc2ccccc21`: the IC50 in data set [1] worked out at 7.6 µM. Further, the remaining at 24 h, 150 µM in data set [2] was above 90%. The CLint in data set [3] was 97 µL/min/mg.

Source of the values: ChEMBL document CHEMBL5576111, “N-Sulfonylphenoxazines as neuronal calcium ion channel blockers” (RSC Med Chem, 2024).
